Molecular target: T1, Adenosine receptor A2b (Homo sapiens) (UniProt P29275)
T1 sequence (whole entry): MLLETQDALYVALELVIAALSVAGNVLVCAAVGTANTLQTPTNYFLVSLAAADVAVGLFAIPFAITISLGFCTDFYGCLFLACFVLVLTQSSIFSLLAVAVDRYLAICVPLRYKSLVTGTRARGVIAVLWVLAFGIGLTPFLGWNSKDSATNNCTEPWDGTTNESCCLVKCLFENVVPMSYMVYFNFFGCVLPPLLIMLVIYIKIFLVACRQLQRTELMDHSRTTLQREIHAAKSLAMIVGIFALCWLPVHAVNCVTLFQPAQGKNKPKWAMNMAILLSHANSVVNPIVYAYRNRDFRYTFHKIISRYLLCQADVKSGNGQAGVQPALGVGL
Assay: Agonist activity human adenosine A2B receptor expressed in CHO cells assessed as stimulation of adenylate cyclase relative to NECA
Format: functional, cell-based
Method in brief: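 Stably transfected CHO cells; cAMP accumulation by enzyme immunoassay kit. Relative potency computed as pEC50(compound) minus pEC50(NECA) determined in the same publication.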

Row | SMILES | Activity
1 | CCNC(=O)[C@H]1O[C@@H](n2cnc3c(NNC(=O)c4ccc[nH]4)nc(Cl)nc32)[C@H](O)[C@@H]1O | -0.351
2 | CCNC(=O)[C@H]1O[C@@H](n2cnc3c(Nc4ccc(OCC(=O)Nc5cc(OC)cc(OC)c5)cc4)ncnc32)[C@H](O)[C@@H]1O | 0.461
3 | CCNC(=O)[C@H]1O[C@@H](n2cnc3c(Nc4ccc(OCC(=O)NCc5ccccc5)cc4)nc(Cl)nc32)[C@H](O)[C@@H]1O | -0.053
4 | CCNC(=O)[C@H]1O[C@@H](n2cnc3c(Nc4ccc(OCC(=O)NC5CCCCC5)cc4)ncnc32)[C@H](O)[C@@H]1O | -0.308
5 | CCNC(=O)[C@H]1O[C@@H](n2cnc3c(Nc4ccc(OCC(=O)Nc5ccc(N6CCOCC6)cc5)cc4)ncnc32)[C@H](O)[C@@H]1O | 0.287
6 | Nc1nc(OCCc2c[nH]c3cc(Br)ccc23)nc2c1ncn2[C@@H]1O[C@H](CO)[C@@H](O)[C@H]1O | 0.0389
7 | CNc1nc(C#CCCCc2ccccc2)nc2c1ncn2[C@@H]1O[C@H](CO)[C@@H](O)[C@H]1O | -1.62
8 | CNc1nc(C#C[C@H](O)c2ccccc2)nc2c1ncn2[C@@H]1O[C@H](CO)[C@@H](O)[C@H]1O | -1.62
9 | CCNC(=O)[C@H]1O[C@@H](n2cnc3c(Nc4ccc(OCC(=O)Nc5ccc(I)cc5)cc4)ncnc32)[C@H](O)[C@@H]1O | 0.71
10 | CCNC(=O)[C@H]1O[C@@H](n2cnc3c(NNC(=O)c4sccc4C)nc(Cl)nc32)[C@H](O)[C@@H]1O | -0.327
11 | CCNC(=O)[C@H]1O[C@@H](n2cnc3c(Nc4ccc(OCC(=O)Nc5ccc6c(c5)OCO6)cc4)ncnc32)[C@H](O)[C@@H]1O | 0.64
12 | Nc1nc(OCCc2c[nH]c3ccc(Br)cc23)nc2c1ncn2[C@@H]1O[C@H](CO)[C@@H](O)[C@H]1O | -0.416
13 | CCNC(=O)[C@H]1O[C@@H](n2cnc3c(N)nc(OCCc4c[nH]c5ccccc45)nc32)[C@H](O)[C@@H]1O | -0.849
14 | Nc1nc(OCCc2c[nH]c3ccc(O)cc23)nc2c1ncn2[C@@H]1O[C@H](CO)[C@@H](O)[C@H]1O | -0.806
15 | Nc1nc(OCCc2c[nH]c3ccccc23)nc2c1ncn2[C@@H]1O[C@H](CO)[C@@H](O)[C@H]1O | -0.33
16 | CC(C)Nc1nc(C#C[C@@H](O)c2ccccc2)nc2c1ncn2[C@@H]1O[C@H](CO)[C@@H](O)[C@H]1O | 0.398
17 | CCNC(=O)[C@H]1O[C@@H](n2cnc3c(Nc4ccc(OCC(=O)Nc5ccccc5)cc4)nc(Cl)nc32)[C@H](O)[C@@H]1O | 0.561
18 | CC(C)(C)OC(=O)C1CCCN1C[C@@H](O)[C@H](Cc1ccccc1)NC(=O)[C@H](CC(N)=O)NC(=O)OCc1ccccc1 (stereo not given in full) | -0.405
19 | CCCCC#Cc1nc(NC(C)C)c2ncn([C@@H]3O[C@H](CO)[C@@H](O)[C@H]3O)c2n1 | -1.62
20 | CCNC(=O)[C@H]1O[C@@H](n2cnc3c(NNC(=O)c4ccco4)ncnc32)[C@H](O)[C@@H]1O | 0.29
21 | CCNc1nc(C#C[C@H](O)c2ccccc2)nc2c1ncn2[C@@H]1O[C@H](CO)[C@@H](O)[C@H]1O | -0.579
22 | CCNC(=O)[C@H]1O[C@@H](n2cnc3c(NNC(=O)c4ccc(C)s4)ncnc32)[C@H](O)[C@@H]1O | -0.232
23 | CCNC[C@H]1O[C@@H](n2cnc3c(NC(=N)N)ncnc32)[C@H](O)[C@@H]1O | 0.41
24 | CCNC(=O)[C@H]1O[C@@H](n2cnc3c(NNC(=O)c4ccsc4)nc(Cl)nc32)[C@H](O)[C@@H]1O | -0.449

Row | SMILES | Activity
25 | CCNC(=O)[C@H]1O[C@@H](n2cnc3c(Nc4ccc(OCC(=O)Nc5ccc(C(C)(C)C)cc5)cc4)ncnc32)[C@H](O)[C@@H]1O | 0.976
26 | Nc1ncnc2c1ncn2[C@@H]1O[C@H](C(=O)NC2CC2)[C@@H](O)[C@H]1O | -0.233
27 | Nc1nc(OCCc2cccs2)nc2c1ncn2[C@@H]1O[C@H](CO)[C@@H](O)[C@H]1O | -1.1
28 | OC[C@H]1O[C@@H](n2cnc3c(NCc4ccccc4)ncnc32)[C@H](O)[C@@H]1O | -1.49
29 | CCCCC#Cc1nc(N)c2ncn([C@@H]3O[C@H](CO)[C@@H](O)[C@H]3O)c2n1 | -1.62
30 | Nc1nc(Cl)nc2c1ncn2[C@@H]1O[C@H](CO)[C@@H](O)[C@H]1O | -0.889
31 | CCNC(=O)[C@H]1O[C@@H](n2cnc3c(Nc4ccc(OCC(=O)NCc5ccccc5)cc4)ncnc32)[C@H](O)[C@@H]1O | 0.014
32 | CCNC(=O)[C@H]1O[C@@H](n2cnc3c(NNC(=O)c4ccco4)nc(Cl)nc32)[C@H](O)[C@@H]1O | -0.118
33 | CC(C)Nc1nc(C#C[C@H](O)c2ccccc2)nc2c1ncn2[C@@H]1O[C@H](CO)[C@@H](O)[C@H]1O | -0.569
34 | CCNC(=O)[C@H]1O[C@@H](n2cnc3c(NNC(=O)c4ccc(Br)o4)ncnc32)[C@H](O)[C@@H]1O | -0.363
35 | Nc1nc(OCCc2c[nH]c3cc(Cl)ccc23)nc2c1ncn2[C@@H]1O[C@H](CO)[C@@H](O)[C@H]1O | -0.188
36 | Nc1nc(OCCc2ccccc2)nc2c1ncn2[C@@H]1O[C@H](CO)[C@@H](O)[C@H]1O | -1.4
37 | CCNC(=O)[C@H]1O[C@@H](n2cnc3c(Nc4ccc(OCC(=O)Nc5ccc(OC)cc5)cc4)ncnc32)[C@H](O)[C@@H]1O | 0.68
38 | Nc1nc(C#C[C@H](O)c2ccccc2)nc2c1ncn2[C@@H]1O[C@H](CO)[C@@H](O)[C@H]1O | -0.412
39 | CCNC(=O)[C@H]1O[C@@H](n2cnc3c(Nc4ccc(OCC(=O)NC5CCCCC5)cc4)nc(Cl)nc32)[C@H](O)[C@@H]1O | -0.29
40 | O=S(=O)(O)c1ccc(Nc2ncnc3c2ncn3[C@@H]2O[C@H](CO)[C@@H](O)[C@H]2O)cc1 | -1.23
41 | CCNC(=O)[C@H]1O[C@@H](n2cnc3c(Nc4ccc(OCC(=O)NCc5ccc(OC)cc5)cc4)ncnc32)[C@H](O)[C@@H]1O | -0.19
42 | Nc1nc(OCCc2cccc3ccccc23)nc2c1ncn2[C@@H]1O[C@H](CO)[C@@H](O)[C@H]1O | -1.01
43 | CCCCC#Cc1nc(NC)c2ncn([C@@H]3O[C@H](CO)[C@@H](O)[C@H]3O)c2n1 | -1.62
44 | COc1ccc2[nH]cc(CCOc3nc(N)c4ncn([C@@H]5O[C@H](CO)[C@@H](O)[C@H]5O)c4n3)c2c1 | -0.951
45 | Nc1nc(OCCc2cc[nH]c2)nc2c1ncn2[C@@H]1O[C@H](CO)[C@@H](O)[C@H]1O | -1.27
46 | OC[C@H]1O[C@@H](n2cnc3c(Nc4ccccc4)ncnc32)[C@H](O)[C@@H]1O | -1.31
47 | Nc1nc(OCCc2c[nH]c3ccc(I)cc23)nc2c1ncn2[C@@H]1O[C@H](CO)[C@@H](O)[C@H]1O | -1.13
48 | CCNc1nc(C#C[C@@H](O)c2ccccc2)nc2c1ncn2[C@@H]1O[C@H](CO)[C@@H](O)[C@H]1O | 0.517

Row | SMILES | Activity
49 | CCNc1nc(OCCc2c[nH]c3ccccc23)nc2c1ncn2[C@@H]1O[C@H](CO)[C@@H](O)[C@H]1O | -1.37
50 | CCNC(=O)[C@H]1O[C@@H](n2cnc3c(N)nc(C#C[C@@H](O)c4ccccc4)nc32)[C@H](O)[C@@H]1O | 1.04
51 | CCNC(=O)[C@H]1O[C@@H](n2cnc3c(N)ncnc32)[C@H](O)[C@@H]1O | 0
52 | CCNC(=O)[C@H]1O[C@@H](n2cnc3c(Nc4ccc(OCC(=O)Nc5ccc(Cl)cc5)cc4)ncnc32)[C@H](O)[C@@H]1O | 1.1
53 | CCNC(=O)[C@H]1O[C@@H](n2cnc3c(NNC(=O)Cc4cccs4)nc(Cl)nc32)[C@H](O)[C@@H]1O | -0.576
54 | CCCCC#Cc1nc(NCC)c2ncn([C@@H]3O[C@H](CO)[C@@H](O)[C@H]3O)c2n1 | -1.62
55 | Nc1nc(C#C[C@@H](O)c2ccccc2)nc2c1ncn2[C@@H]1O[C@H](CO)[C@@H](O)[C@H]1O | 0.416
56 | CCNC(=O)[C@H]1O[C@@H](n2cnc3c(Nc4ccc(OCC(=O)Nc5ccccc5)cc4)ncnc32)[C@H](O)[C@@H]1O | 1.33
57 | CCNC(=O)[C@H]1O[C@@H](n2cnc3c(NC)ncnc32)[C@H](O)[C@@H]1O | -0.787
58 | CCNC(=O)[C@H]1O[C@@H](n2cnc3c(Nc4ccc(OCC(=O)Nc5ccc(I)cc5C(F)(F)F)cc4)ncnc32)[C@H](O)[C@@H]1O | 0.161
59 | CCNC(=O)[C@H]1O[C@@H](n2cnc3c(NNC(=O)c4cccs4)nc(Cl)nc32)[C@H](O)[C@@H]1O | -0.097
60 | CCNC(=O)[C@H]1O[C@@H](n2cnc3c(Nc4ccc(OCC(=O)Nc5ccc(OC)cc5)cc4)nc(Cl)nc32)[C@H](O)[C@@H]1O | -0.366
61 | CCNC(=O)[C@H]1O[C@@H](n2cnc3c(Nc4ccc(OCC(=O)Nc5ccc(F)cc5)cc4)ncnc32)[C@H](O)[C@@H]1O | 1.01
62 | CCNC(=O)[C@H]1O[C@@H](n2cnc3c(Nc4ccc(OCC(=O)Nc5ccc(OC)c(OC)c5)cc4)ncnc32)[C@H](O)[C@@H]1O | 0.533
63 | CCNC(=O)[C@H]1O[C@@H](n2cnc3c(N)nc(C#C[C@H](O)c4ccccc4)nc32)[C@H](O)[C@@H]1O | 0
64 | CCNC(=O)[C@H]1O[C@@H](n2cnc3c(Nc4ccc(OCC(=O)Nc5ccncc5)cc4)ncnc32)[C@H](O)[C@@H]1O | 0.681
65 | CNc1nc(C#C[C@@H](O)c2ccccc2)nc2c1ncn2[C@@H]1O[C@H](CO)[C@@H](O)[C@H]1O | -0.035
66 | CCNC(=O)[C@H]1O[C@@H](n2cnc3c(NNC(=O)c4ccc(C)[nH]4)nc(Cl)nc32)[C@H](O)[C@@H]1O | -0.039
67 | Nc1nc(OCCc2c[nH]c3ccc(F)cc23)nc2c1ncn2[C@@H]1O[C@H](CO)[C@@H](O)[C@H]1O | -0.739
68 | CCNC(=O)[C@H]1O[C@@H](n2cnc3c(Nc4ccc(OCC(=O)Nc5ccc(Br)cc5)cc4)ncnc32)[C@H](O)[C@@H]1O | 1.17
69 | CCNC(=O)[C@H]1O[C@@H](n2cnc3c(NNC(=O)c4ccc(C)o4)ncnc32)[C@H](O)[C@@H]1O | -0.152
70 | Nc1nc(OCCc2c[nH]c3ccc(Cl)cc23)nc2c1ncn2[C@@H]1O[C@H](CO)[C@@H](O)[C@H]1O | -1.19
